Source: PubChem BioAssay (The Scripps Research Institute Molecular Screening Center)
OX1R antag-1 = human HCRTR1 antagonism; CHO/OX1R cells, Fluo-8 calcium fluorescence, orexin A; inhibition, % at 5 µM; 330,000 compounds, 0.43% hits;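 active means inhibition above its plate's threshold, mean inhibition of all tested compounds on the plate plus 3 SD, cut at about 37% in these data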
Target sequence (O43613 whole entry, looked up): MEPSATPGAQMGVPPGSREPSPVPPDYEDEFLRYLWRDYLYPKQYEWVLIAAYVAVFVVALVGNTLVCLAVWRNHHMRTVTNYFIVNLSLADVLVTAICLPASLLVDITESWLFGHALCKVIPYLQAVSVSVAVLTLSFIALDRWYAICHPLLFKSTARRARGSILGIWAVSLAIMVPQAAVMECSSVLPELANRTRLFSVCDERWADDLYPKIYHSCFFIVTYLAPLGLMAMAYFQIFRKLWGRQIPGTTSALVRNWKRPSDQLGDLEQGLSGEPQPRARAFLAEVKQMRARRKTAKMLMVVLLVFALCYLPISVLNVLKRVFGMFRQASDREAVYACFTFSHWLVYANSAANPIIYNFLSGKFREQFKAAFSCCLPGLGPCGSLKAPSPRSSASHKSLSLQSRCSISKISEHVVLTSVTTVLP
TAAR1 antagonist = human TAAR1 antagonism; AID 624466; CHO RD-HGA16 TAAR1, Fluo-8 calcium fluorescence, antagonist; inhibition, % at 3 µM; Q96RJ0; 360,000 compounds, 1.5% hits;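 active means inhibition above a per-plate cutoff, the mean inhibition of test compounds on that plate plus 3 SD, cut at about 49% in these data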
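Material: CHO RD-HGA16 cells bearing hTAAR1; compound dosing: one-point dosing, 3 µM nominal final; schedule: dye loading 75 min at 37 °C, then 30 min room temperature; measured by: calcium fluorescence with Fluo-8; control set: vehicle and agonist controls; replication: n of 1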
OX1R antag-2 = blocks the human orexin 1 receptor | O43613 | OX1R-expressing cells, FRET antagonist read-out | inhibition, % at 6.6 µM | 330,000 compounds, 1.8% hits | AID 485270; in the data active means inhibition mostly above about 38%, no sharp cut-off; inactive means mostly below about 40%
GPR7 antagonist = human neuropeptides B/W receptor 1 antagonism; 290,000 compounds, 1.1% hits; AID 1861; P48145; inhibition, % at 4.4 µM; GPR7-expressing cells, fluorescence antagonist assay; in the data active means inhibition above about 16%, passing the limit was not always enough;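 further: cells stimulated with the agonist NPW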
Target sequence (P48145 whole entry, looked up): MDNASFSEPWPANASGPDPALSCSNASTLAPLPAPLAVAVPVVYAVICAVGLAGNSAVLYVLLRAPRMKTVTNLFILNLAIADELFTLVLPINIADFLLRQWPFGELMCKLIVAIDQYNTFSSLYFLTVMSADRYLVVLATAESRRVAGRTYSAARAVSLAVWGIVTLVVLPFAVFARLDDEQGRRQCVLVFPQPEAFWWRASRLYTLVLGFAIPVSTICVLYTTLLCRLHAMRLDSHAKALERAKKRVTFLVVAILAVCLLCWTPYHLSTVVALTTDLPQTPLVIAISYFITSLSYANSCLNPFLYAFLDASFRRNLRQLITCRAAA
CHO parental Ca = counter-screen: ATP calcium response change in parental CHO cells | parental CHO-K1, ATP-induced calcium, Fluo-8 fluorescence | inhibition, % at 5.6 µM | 330,000 compounds, 0.63% hits;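 active means inhibition above that plate's mean sample inhibition plus 3 SD, cut at about 26% in these data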
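Assay system: parental CHO cells; Read-out basis: percent inhibition of ATP-evoked calcium rise, normalized to controls; Benchmarks: ATP and no-ATP DMSO wells; Compound dosing: single nominal dose of 5.6 µM per compound; Signal: Fluo-8 calcium dye fluorescence; Also added: ATP as calcium-mobilizing challenge; Repeats: singlicate.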
TAAR1 agonist = agonists of human TAAR1; Q96RJ0; CHO RD-HGA16 TAAR1, Fluo-8 calcium fluorescence; vehicle wells 0%, saturating PEA agonist 100%; activation, % at 3 µM; 360,000 compounds, 0.99% hits; AID 624467;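 active means activation above the mean activation of all test compounds in the run plus 3 SD, cut at about 38% in these data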
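Benchmarks: low control DMSO, high control PEA (EC100); System: CHO RD-HGA16 cells carrying human TAAR1 plus Gα16; Detection: Fluo-8 fluorescence, 5 s baseline then 140 s kinetic read; Schedule: 17-24 h plating, Fluo-8 75 min 37 °C, 30 min RT; Read-out basis: % activation from peak over basal fluorescence ratio, DMSO-to-PEA scaled.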
nonsel antag count = nonselective antagonism, TAAR1 counter-screen; shares compounds with TAAR1 antagonist; counterscreen cell line, calcium fluorescence, antagonist mode; inhibition, % at 3 µM; 2,400 compounds, 77% hits; in the data active means inhibition above about 22%;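 further: CHO-Ga16 host cells stimulated with ATP at an EC80 level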
TAAR1 ant conf = confirmation of human TAAR1 antagonists. shares compounds with TAAR1 antagonist. TAAR1-expressing cells, fluorescence antagonist read-out. inhibition, % at 3 µM. 2,400 compounds, 40% hits. AID 651785; in the data active means inhibition above about 49%;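 further: CHO-Ga16 host cells challenged with agonist PEA near its EC80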
Ga16 nonsel ag = nonselective Ga16 agonist in TAAR1 antagonist counter-screen; shares compounds with TAAR1 antagonist; Ga16-expressing cells, calcium fluorescence, agonist counterscreen; activation, % at 3 µM; 2,400 compounds, 18% hits; AID 651953; in the data active means activation above about 12%
TAAR1 ag counter = TAAR1 agonism, antagonist counter-screen; shares compounds with TAAR1 antagonist; hTAAR1 cell line, fluorescence activation, agonist mode; 2,400 compounds, 2% hits; activation, % at 3 µM; in the data active means activation above about 37%;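 further: CHO cells stably expressing TAAR1 with calcium dye readout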
Hits are given with their value; . = inactive; / = not tested or not shown. Most compounds without a hit are left out; they make up all but 4.5% or so of the library.

SMILES	OX1R antag-1	TAAR1 antagonist	OX1R antag-2	GPR7 antagonist	CHO parental Ca	TAAR1 agonist	nonsel antag count	TAAR1 ant conf	Ga16 nonsel ag	TAAR1 ag counter
C#CCNC(=O)C1=C[C@H](c2csc3ccccc23)[C@@H](CCCO)[C@H](OCC)O1	.	.	.	.	.	.	/	/	/	/
O=C(CCN1C(=O)CSc2ccccc21)Nc1ccc(C(F)(F)F)cc1	.	62	.	/	.	.	.	.	.	.
Cc1cccc(C(=O)Nc2ccc(NC(=O)CN3CCOCC3)cc2)c1	.	.	.	.	.	.	/	/	/	/
COc1ccc(-n2nc(C(=O)NCC(=O)Nc3cc(OC)c(OC)c(OC)c3)c3ccccc3c2=O)cc1OC	.	64	.	.	.	.	29	51	.	.
O=C(C1CCCN(Cc2ccccc2F)C1)N1CCc2ccccc2C1 (stereo not drawn)	.	.	.	.	.	.	/	/	/	/
COc1ccc(CCNC(=O)CN(c2cc(OC)ccc2OC)S(=O)(=O)c2ccccc2)cc1	.	50	.	.	.	.	30	.	.	.
O=C(Nc1ccc(F)cc1)C1C2CCC3C(CCC21)C3(Cl)Cl (stereo not drawn)	.	.	.	.	.	.	/	/	/	/
Cc1cc(C(=O)CSc2ccc(Cl)cc2)cc(C)c1OC(=S)N(C)C	.	63	.	.	.	.	.	.	.	.
COCCNC(=S)N1CCC(c2nc(-c3ccc(N(C)C)cc3)no2)CC1	.	.	.	.	.	.	/	/	/	/
CNC(C)C#Cc1ccc2c(=O)c3c(OC)cccc3oc2c1 (stereo not drawn)	.	/	.	.	.	/	/	/	/	/
O=C(c1cccs1)c1coc2ccc(O)c(CN3CCOCC3)c12	.	106	.	.	.	.	.	.	.	.
CCn1ccnc1CNC(=O)CC1C(=O)NCCN1CC(c1ccccc1)c1ccccc1 (stereo not drawn)	.	.	.	.	.	.	/	/	/	/
COc1cccc(-c2cc(C(=O)N3CCN(S(=O)(=O)c4ccccc4)CC3)[nH]n2)c1	.	.	.	.	.	.	/	/	/	/
Cc1cc(CNC(=O)c2cc(-c3ccccc3)nc3ccccc23)nn1C	.	52	.	.	.	.	24	.	.	.
CCc1ccccc1NC(=O)CN(C)C(=O)CSc1nn(-c2ccc(F)cc2)c(=S)s1	.	.	.	.	.	.	/	/	/	/
COc1cc(-c2cc3nc4ccccc4n3c(N)c2C#N)cc(OC)c1OC	.	89.6	.	.	.	.	34.1	53.3	.	.
Cc1ccc2nc(NC(=O)C3CCN(S(=O)(=O)c4cccc5nsnc45)CC3)sc2c1	.	65	.	.	.	.	33	.	.	.
CCN(CC)c1ncnc2scc(C3COc4ccccc4O3)c12 (stereo not drawn)	.	53	.	.	.	.	.	.	.	.
CCOC(=O)c1cncc(C#CCO)c1	.	.	.	.	.	.	/	/	/	/
COc1ccccc1CNC(=O)c1cc(-c2cccnc2)nc2ccccc12	.	74	.	.	.	.	23	.	.	.
CC(C)NC(=O)C1(C)CCN1Cc1ccc(Cl)cc1 (stereo not drawn)	/	.	/	/	/	.	/	/	/	/
COCCNC(=O)c1cc(-c2ccc(-c3ccccc3)cc2)nc2ccccc12	.	55	.	.	.	.	25	.	.	.
CCC(C)n1c(NC(=O)c2ccccc2)c(C#N)c2nc3ccccc3nc21 (stereo not drawn)	.	54	.	.	.	.	28	.	.	.
COc1cccc(OC)c1C(=O)Nc1cc(C)nn1-c1nc2ccccc2[nH]1	.	69.2	.	.	.	.	28.3	48.9	.	.
CN(CC(=O)Nc1ccc(F)cc1)C(=O)COC(=O)/C=C/c1ccc(OC(F)F)cc1	.	.	.	/	.	.	/	/	/	/
SMILES	OX1R antag-1	TAAR1 antagonist	OX1R antag-2	GPR7 antagonist	CHO parental Ca	TAAR1 agonist	nonsel antag count	TAAR1 ant conf	Ga16 nonsel ag	TAAR1 ag counter
O=C(CN(CC1CCCO1)C(=O)CNS(=O)(=O)c1ccc(Cl)cc1)NCc1ccco1 (stereo not drawn)	.	.	.	.	.	.	/	/	/	/
Cc1ccccc1CN1C(=O)/C(=C\c2ccc(C(=O)NCCN3CCOCC3)cc2)Sc2ccccc21	.	53	.	.	.	.	26	.	.	.
O=C(NCC(c1ccco1)N1CCCCC1)c1cccc(S(=O)(=O)Nc2ccc(F)cc2)c1 (stereo not drawn)	/	.	/	/	/	.	/	/	/	/
O=C(Nc1cccnc1)c1ccc(COc2ccccc2Br)cc1	.	79	.	.	.	.	.	60	.	.
CC(C)(C)OC(=O)CNC(=O)c1[nH]cnc1C(=O)NC1CCN(C(=O)OC(C)(C)C)CC1	.	.	.	.	.	.	/	/	/	/
Cc1ccc(NC(=O)COc2ccc(Cl)cc2Cl)cc1S(=O)(=O)N1CCOCC1	/	.	/	/	/	.	/	/	/	/
COc1ccc(C(O)c2nc(-c3cccc(C(=O)O)c3)cs2)cc1 (stereo not drawn)	/	.	/	/	/	.	/	/	/	/
Cn1c2ccccc2c(=O)c2ccc(C#CC3(O)CCCCC3)cc21	.	71	.	.	.	.	38	55	.	.
C=CCSc1nnc(-c2ccc([N+](=O)[O-])cc2)o1	.	.	.	.	.	.	/	/	/	/
O=[N+]([O-])c1cc(-n2cccc2)ccc1N1CCOCC1	.	60	.	.	.	.	28	.	.	.
C[C@H](NC(=O)c1nc[nH]c1C(=O)N[C@@H](C)C(=O)OCc1ccccc1)C(=O)OCc1ccccc1	.	57.6	.	.	.	.	.	.	.	.
CN(Cc1ccccc1)C(=O)c1ccc(NC(=O)C2CCN(C(=O)OC(C)(C)C)CC2)cc1	.	60	.	/	.	.	47	.	14	.
O=S(=O)(c1cccs1)N1CCCc2nc(-c3ccc(F)cc3)ccc21	/	53	/	/	/	.	33	.	.	.
O=C(Nc1c(F)cccc1F)c1cnc(N2CCN(c3ccccn3)CC2)c2ccccc12	.	63.3	.	.	.	.	34.6	59.6	.	.
NC(=O)c1cccc(-c2coc3c(C(=O)NCCc4ccccc4)cccc23)c1	/	64	/	/	/	.	36	.	.	.
CSc1ccc(C(=O)C2CCCN(C(=O)CCc3cnn(C)c3)C2)cc1 (stereo not drawn)	.	.	.	.	.	.	/	/	/	/
Cc1cccc(C(=O)N=c2c(C#N)cc3c(=O)n4cccc(C)c4nc3n2Cc2ccco2)c1	.	.	.	.	.	.	/	/	/	/
